Active and inactive are the calls of the source. The calls are words filed in the database; no cut-off is given here.
Experiments:
ONS-76 [1] = assay: Anti-proliferative activity against human ONS-76 cells assessed as reduction in cell viability incubated for 48 hrs by MTT assay; type: functional, cell-based; conditions: ONS-76, 48 h
Summary of the method: (§1)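 Cells seeded in triplicate at 2 × 10^3 per well and allowed to adhere for 24h. JQ1 was given as serial dilutions in full medium, 1nM-6µM, from a 10 mM DMSO stock. Viability was read by MTT at each time point and IC50 derived from dose-response curves. Culture media were RPMI 1640/10% FCS for HD-MB3 (plus 1% NEAA), ONS-76, Daoy and UW-228, and EMEM/10% FCS for D-283 and D-341.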

HD-MB03 [2] = assay: Anti-proliferative activity against human HD-MB03 cells assessed as reduction in cell viability incubated for 48 hrs by MTT assay; type: functional, cell-based; conditions: HD-MB03, 48 h; summary of the method: as §1
ONS-76 [3] = assay: Anti-proliferative activity against human ONS-76 cells assessed as reduction in cell viability incubated for 120 hrs by MTT assay; type: functional, cell-based; conditions: ONS-76, 120 h; summary of the method: as §1
HD-MB03 [4] = assay: Induction of senescence in human HD-MB03 cells assessed as increase in population of cells in G1 phase at 500 nM incubated for 72 hrs by fluorometric SA-beta-gal activity assay; type: functional, cell-based
Summary of the method: (§2)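 Senescence read as fluorometric SA-β-gal activity. Cells seeded 2 × 10^3 per well in triplicate and allowed 24h to adhere, then exposed to 500 nM JQ1 or DMSO control for 72h. Assayed per kit protocol. Experiments repeated at least 3 times.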

[5] = molecular target: Bromodomain-containing protein 4 (Homo sapiens) (UniProt O60885); conditions: D341 cell line, dose 500.0 nM, time 24.0 hrs
D283 Med [6] = assay: Antiproliferative activity against human D283 cells at 500 nM incubated for 72 hrs by BrdU ELISA method; type: functional, cell-based
Summary of the method: (§3)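 Cells seeded in triplicate at 2 × 10^3 per well with 24h adherence, then treated with 500 nM JQ1 or DMSO control for 72h. Proliferation was measured by BrdU incorporation ELISA. Experiments were run independently at least 3 times.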

[7] = molecular target: Bromodomain-containing protein 4 (Homo sapiens) (UniProt O60885); conditions: Daoy, dose 500.0 nM, time 24.0 hrs
[8] = molecular target: Bromodomain-containing protein 4 (Homo sapiens) (UniProt O60885); conditions: ONS-76, dose 500.0 nM, time 24.0 hrs
Daoy [9] = assay: Induction of apoptosis in human Daoy cells assessed as increase in population of cells in G1 phase at 500 nM incubated for 72 hrs by ELISA; type: functional, cell-based
Daoy [10] = assay: Anti-proliferative activity against human Daoy cells assessed as reduction in cell viability incubated for 96 hrs by MTT assay; type: functional, cell-based; summary of the method: as §1
D341 cell line [11] = assay: Induction of apoptosis in human D341 cells assessed as increase in population of cells in sub-G1 phase at 500 nM incubated for 72 hrs by ELISA; type: functional, cell-based
Daoy [12] = assay: Induction of apoptosis in human Daoy cells assessed as increase in population of cells in G1 phase at 500 nM incubated for 72 hrs by flow cytometry; type: functional, cell-based
Summary of the method: (§4)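 Cells were cultured with 500 nM JQ1 or DMSO control, trypsinised and washed 3 times in PBS. DNA was stained with propidium iodide for 15 min and DNA content analysed by flow cytometry to give G1 and sub-G1 fractions.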

UW228 [13] = assay: Anti-proliferative activity against human UW228 cells assessed as reduction in cell viability incubated for 120 hrs by MTT assay; type: functional, cell-based; conditions: UW228, 120 h; summary of the method: as §1
HD-MB03 [14] = assay: Anti-proliferative activity against human HD-MB03 cells expressing dominant-negative TP53 mutant assessed as reduction in cell viability at 1 to 6000 nM incubated for 72 hrs by MTT assay; type: functional, cell-based; conditions: dose 1-6000 nM
Summary of the method: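 HD-MB3 was stably transfected with pMSCV-puro-p53DD and selected in 2 μg/mL puromycin. Cells were seeded in triplicate at 2 × 10^3 per well with 24h adherence, then exposed to serially diluted JQ1 in full medium for 72h. Viability was read by MTT.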

D341 cell line [15] = assay: Induction of senescence in human D341 cells assessed as increase in population of cells in G1 phase at 500 nM incubated for 72 hrs by fluorometric SA-beta-gal activity assay; type: functional, cell-based; summary of the method: as §2
[16] = molecular target: Bromodomain-containing protein 4 (Homo sapiens) (UniProt O60885); conditions: HD-MB03, dose 500.0 nM, time 12.0 hrs
HD-MB03 [17] = assay: Induction of apoptosis in human HD-MB03 cells assessed as increase in population of cells in sub-G1 phase at 500 nM incubated for 72 hrs by ELISA; type: functional, cell-based
D341 cell line [18] = assay: Anti-proliferative activity against human D341 cells assessed as reduction in cell viability incubated for 48 hrs by MTT assay; type: functional, cell-based; conditions: D341, 48 h; summary of the method: as §1
HD-MB03 [19] = assay: Induction of apoptosis in female athymic (nu/nu) mouse xenografted with human HD-MB03 cells as increase in expression of cleaved caspase 3 in tumor at 50 mg/kg, ip administered at 0, 12, 24 and 36 hrs over 2-day course by immunohistochemistry; type: functional, organism-based
Summary of the method: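 Nu/nu mice bearing subcutaneous HD-MB3 tumours received JQ1 50 mg/kg ip or DMSO at 0, 12, 24 and 36 h and were killed 4 h after the last dose, 3 tumours per group. Formalin-fixed 5µm sections underwent pH 6.0 antigen retrieval for 20 min at 100°C, then cleaved caspase 3 immunostaining (1:200) with quantification of positive cells.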

HD-MB03 [20] = assay: Induction of apoptosis in human HD-MB03 cells assessed as increase in population of cells in G1 phase at 500 nM incubated for 72 hrs by flow cytometry; type: functional, cell-based; summary of the method: as §4
D283 Med [21] = assay: Anti-proliferative activity against human D283 cells assessed as reduction in cell viability incubated for 120 hrs by MTT assay; type: functional, cell-based; summary of the method: as §1
ONS-76 [22] = assay: Antiproliferative activity against human ONS-76 cells at 500 nM incubated for 72 hrs by BrdU ELISA method; type: functional, cell-based; summary of the method: as §3
UW228 [23] = assay: Induction of senescence in human UW228 cells assessed as increase in population of cells in G1 phase at 500 nM incubated for 72 hrs by fluorometric SA-beta-gal activity assay; type: functional, cell-based; summary of the method: as §2
Daoy [24] = assay: Induction of senescence in human Daoy cells assessed as increase in population of cells in G1 phase at 500 nM incubated for 72 hrs by fluorometric SA-beta-gal activity assay; type: functional, cell-based; summary of the method: as §2
[25] = molecular target: Bromodomain-containing protein 4 (Homo sapiens) (UniProt O60885); conditions: UW228, dose 500.0 nM, time 24.0 hrs
ONS-76 [26] = assay: Induction of apoptosis in human ONS-76 cells assessed as increase in population of cells in sub-G1 phase at 500 nM incubated for 72 hrs by ELISA; type: functional, cell-based
Summary of the method: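 Cell death ELISA on ONS-76 or UW-228 cells seeded 2 × 10^3 per well in triplicate and allowed 24h to adhere. Treated with 500 nM JQ1 or DMSO for 72h, then apoptotic cell death measured by Cell Death Detection ELISA per kit protocol. Experiments repeated at least 3 times.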

D283 Med [27] = assay: Induction of senescence in human D283 cells assessed as increase in population of cells in G1 phase at 500 nM incubated for 72 hrs by fluorometric SA-beta-gal activity assay; type: functional, cell-based; summary of the method: as §2

## Cc1sc2c(c1C)C(c1ccc(Cl)cc1)=N[C@@H](CC(=O)OC(C)(C)C)c1nnc(C)n1-2
ONS-76 [1]
  IC50: 0.172 µM
HD-MB03 [2]
  IC50: 0.364 µM
ONS-76 [3]
  IC50: 0.123 µM
HD-MB03 [4]
  Activity: Active
[5]
  inhibition: Active
D283 Med [6]
  Activity: Active
[7]
  inhibition: Active
[8]
  inhibition: Active
Daoy [9]
  Activity: Active
Daoy [10]
  IC50: > 1 µM
D341 cell line [11]
  Activity: Active
Daoy [12]
  Activity: Active
UW228 [13]
  IC50: 0.897 µM
HD-MB03 [14]
  Activity: inactive
D341 cell line [15]
  Activity: Active
[16]
  inhibition: Active
HD-MB03 [17]
  Activity: Active
D341 cell line [18]
  IC50: 0.924 µM
HD-MB03 [19]
  Activity: Active
HD-MB03 [20]
  Activity: Active
D283 Med [21]
  IC50: 0.316 µM
ONS-76 [22]
  Activity: Active
UW228 [23]
  Activity: Active
Daoy [24]
  Activity: Active
[25]
  inhibition: Active
ONS-76 [26]
  Activity: Active
D283 Med [27]
  Activity: Active

From ChEMBL document CHEMBL5712071, “BET bromodomain protein inhibition is a therapeutic option for medulloblastoma” (Oncotarget, 2013)
